Screening results (PubChem)
INS promoter act – TRM-6 insulin promoter activation; TRM-6 cells, insulin promoter eGFP reporter, imaging; plate-scaled: unstimulated 0, stimulated control 100; activation, % at 2 µM; 130,000 compounds, 0.81% hits;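 active means activation at 2 µM above a set limit, confirmed on inspection of the cell images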;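 further: share of cells whose green reporter signal exceeds an intensity cutoff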
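Test system: human fetal islet-derived TRM-6 cells with tamoxifen-inducible insulin promoter–eGFP reporter; schedule: overnight tamoxifen, then two-day compound incubation at 37 °C; measured by: high-content imaging of fixed cells with Hoechst nuclear stain; evaluation: percent cells above green-intensity threshold, converted to percent activation versus plate controls; control set: stimulated and unstimulated wells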
* = called active by the depositor. The sample as a whole holds a higher share of hits than the screen did.

`CC1(C)CC(=O)C(N=Nc2ccc(OC(F)F)cc2)=C(O)C1` gave INS promoter act 0.
`O=C(NNC(=O)C1CC1c1ccccc1)Nc1ccccc1` (stereo not drawn) gave INS promoter act 0.
CS(=O)(=O)c1ccc(-c2nnn(CC(N)=O)n2)cc1 was read as INS promoter act 0.
O=C(c1ccc(NS(=O)(=O)c2cccs2)cc1)N1CCCCC1 was read as INS promoter act -3.
`CCOC(=O)c1cc2sccc2n1Cc1ccccc1` gave INS promoter act 0.
Screening O=C1CCCC2=C1C(c1ccccc1)CC(=O)N2c1ccccc1 (stereo not drawn) returned INS promoter act 182*.
For Cc1csc(NC(=O)c2ccccc2C(=O)O)n1 the results were INS promoter act 7.
Screening CCOc1ccc(C(=O)N/N=C/c2cc(Cl)ccc2[N+](=O)[O-])cc1 returned INS promoter act 6.
Screening CCN1C(=O)CC(N2CCN(c3cccc(OC)c3)CC2)C1=O (stereo not drawn) returned INS promoter act 0.
`Cc1cc(-c2ccccc2)n2nc(C)c(C#N)c2n1` gave INS promoter act -3.
Screening O=S(=O)(c1ccc(OCC(O)CN2CCN(c3ccccc3)CC2)cc1)N1CCOCC1 (stereo not drawn) returned INS promoter act 111.
For CCC1(CC)C(=O)NC(=O)NC1=Nc1cccc(OC)c1 the results were INS promoter act 168*.
For c1ccc2c(c1)CCN(Cc1nnnn1Cc1ccc3c(c1)OCO3)C2 the results were INS promoter act -7.
Screening Cc1ccc(/C=C2\SC(=S)N(Cc3ccccc3)C2=O)o1 returned INS promoter act -10.
For O=C(c1ccc(F)cc1)c1cn[nH]c1-c1ccccc1O the results were INS promoter act 171*.
Screening O=C(CCCn1c(=O)[nH]c2cc(Cl)ccc2c1=O)NCCCN1CCCC1 returned INS promoter act -8.
Screening COc1ccc(N2CCN(CCCNC(=O)Nc3ccccc3)CC2)cc1 returned INS promoter act 229.
CCOc1ccc(C(=O)NC(=S)Nc2ccccc2N2CCC(C)CC2)cc1[N+](=O)[O-] was read as INS promoter act -7.
CCN1C(c2ccccc2)=C(c2ccccc2)S/C1=C\C=C1/SC(=S)N(C)C1=O was read as INS promoter act 5.
COc1ccc(CNC(=O)CCS(=O)(=O)c2cccc3nonc23)cc1 was read as INS promoter act 0.
Oc1cc2c(cc1CN1CCN(c3cccc(C(F)(F)F)c3)CC1)CCC2 was read as INS promoter act 82*.
Screening CC(C)(C)C1CCC(OCC(O)CN2CCN(c3ccccn3)CC2)CC1 (stereo not drawn) returned INS promoter act -7.
`Cc1cccc(NC2=C(NCCO)C(=O)c3ccccc3C2=O)c1` gave INS promoter act -60.
`COc1cccc(N2CCN(Cc3nc4ccccc4c(=O)[nH]3)CC2)c1` gave INS promoter act -79.
O=C(COC(=O)c1cccnc1Cl)NCc1ccco1 was read as INS promoter act 0.
CC1CCCC(N2CCN(C(=O)c3cccc(F)c3)CC2)C1 (stereo not drawn) was read as INS promoter act -86.
Screening Cc1cc(C(F)F)n2ncc(C(=O)N3CCCCC3)c2n1 returned INS promoter act 247.
Screening COc1ccc(CNC2=CC(=O)CC(C)(C)C2)cc1 returned INS promoter act 0.
Screening Cc1ccc(CSCCNC(=O)/C=C/c2ccc(Cl)cc2)cc1 returned INS promoter act 3.
Cc1cc(C)c(NC(=O)C2CCN(c3cnccn3)CC2)c(C)c1 was read as INS promoter act 481*.
COc1ccc(CC(NC(C)=O)C(=O)NC2CCN(C(=O)NCc3ccccc3)CC2)cc1OC (stereo not drawn) was read as INS promoter act -7.
For CCOCCCn1c(=S)[nH]c2cc(C(=O)N3CCC(C(N)=O)(N4CCCCC4)CC3)ccc2c1=O the results were INS promoter act -7.
For CCN1/C(=C/c2ccc3cc(C)cc(C)c3[n+]2CC)Sc2cc(C)ccc21 the results were INS promoter act 413*.
`CCOc1cc2[nH]c(=O)n(CC3CCC(C(=O)NCCCOC)CC3)c(=O)c2cc1OCC` (stereo not drawn) gave INS promoter act 171*.
For Cc1ccc(-c2nc(C(=O)O)cs2)cc1 the results were INS promoter act 146.
`CN(C)S(=O)(=O)c1cccc(NC(=O)COC(=O)/C=C/c2ccc([N+](=O)[O-])cc2)c1` gave INS promoter act -8.
`CCc1nnc(NC(=O)/C=C/c2ccco2)s1` gave INS promoter act -6.
Screening CCN1/C(=C/C(C)=C/c2sc3ccccc3[n+]2CC)Sc2ccccc21 returned INS promoter act 641*.
Screening CC1CC/C(=N/Nc2ccccc2)C(=O)N1 (stereo not drawn) returned INS promoter act -9.
Screening CSCCC(NC(=O)CCN1C(=O)c2ccccc2C1=O)C(=O)O (stereo not drawn) returned INS promoter act 6.
Screening CC1CC(C)CN(CCOc2ccccc2-c2ccccc2)C1 (stereo not drawn) returned INS promoter act 464*.
`COc1cc(/C=N\Nc2nc3ccccc3o2)cc(OC)c1OC` gave INS promoter act 469*.
Screening COc1ccc(OC)c(C(=O)c2ccccc2)c1 returned INS promoter act -81.
`CC(=O)N[C@@H](C)C(=O)OC(C)C(=O)Nc1cccc([N+](=O)[O-])c1` (stereo partly drawn) gave INS promoter act 392*.
For COc1cc(OC)c(C(=O)Nc2ncn[nH]2)cc1OC the results were INS promoter act 181.
C=CCn1c(-c2ccc(Cl)cc2)cnc1SC(C)C(=O)NC(N)=O (stereo not drawn) was read as INS promoter act 357*.
c1ccc(-c2cnnc(N3CCCCC3)n2)cc1 was read as INS promoter act 10.
`CCCn1c(OC)nc2c1c(=O)n(C)c(=O)n2C` gave INS promoter act 0.
For CN1C(=O)CC(C(=O)O)SC1=Nc1cccc(C(F)(F)F)c1 (stereo not drawn) the results were INS promoter act 30.
Screening O=C(NCCN1CCN(Cc2ccccc2Cl)CC1)Nc1ccccc1 returned INS promoter act 3.
`CCN(CC)C(=O)C(=O)c1cn(CC(=O)N2CCc3ccccc3C2)c2ccccc12` gave INS promoter act 146.
`COc1cccc2cc(C(=O)N(C)C3CCN(C)CC3)c(=O)oc12` gave INS promoter act 0.
`S=C(Nc1cccc(Cl)c1)N1CCN(Cc2ccccc2)CC1` gave INS promoter act -3.
For CCOC(=O)C1=C(C)NC(=O)NC1c1ccc(-c2ccccc2F)o1 (stereo not drawn) the results were INS promoter act 0.
`CCc1c(C)c(C#N)c2nc3ccccc3n2c1N1CCN(c2cc(C)ccn2)CC1` gave INS promoter act -3.
For COc1cccc(-c2nnc(SCC(N)=O)n2-c2ccc(Cl)cc2)c1 the results were INS promoter act 0.
`CC(NC(=O)C(C(=O)c1cccc([N+](=O)[O-])c1)n1cc(Cl)ccc1=O)c1ccccc1` (stereo not drawn) gave INS promoter act 119.
For COc1cc(NS(=O)(=O)c2ccc(N/C=C(\C=O)c3nc4ccccc4o3)cc2)nc(OC)n1 the results were INS promoter act -9.
